According to ChEMBL document CHEMBL1681705, “Optimisation of ITK inhibitors through successive iterative design cycles” (Bioorg Med Chem Lett, 2011):

How the values were obtained:
[1] = biological target: Serine/threonine-protein kinase pim-2 (Homo sapiens) (UniProt Q9P1W9); assay: Inhibition of Pim-2 at 0.1 uM; values are per cent of control
[2] = biological target: RAC-beta serine/threonine-protein kinase (Homo sapiens) (UniProt P31751); assay: Inhibition of PKBbeta at 0.1 uM; values are per cent of control
Chain of RAC-beta serine/threonine-protein kinase (Homo sapiens) (P31751 whole entry): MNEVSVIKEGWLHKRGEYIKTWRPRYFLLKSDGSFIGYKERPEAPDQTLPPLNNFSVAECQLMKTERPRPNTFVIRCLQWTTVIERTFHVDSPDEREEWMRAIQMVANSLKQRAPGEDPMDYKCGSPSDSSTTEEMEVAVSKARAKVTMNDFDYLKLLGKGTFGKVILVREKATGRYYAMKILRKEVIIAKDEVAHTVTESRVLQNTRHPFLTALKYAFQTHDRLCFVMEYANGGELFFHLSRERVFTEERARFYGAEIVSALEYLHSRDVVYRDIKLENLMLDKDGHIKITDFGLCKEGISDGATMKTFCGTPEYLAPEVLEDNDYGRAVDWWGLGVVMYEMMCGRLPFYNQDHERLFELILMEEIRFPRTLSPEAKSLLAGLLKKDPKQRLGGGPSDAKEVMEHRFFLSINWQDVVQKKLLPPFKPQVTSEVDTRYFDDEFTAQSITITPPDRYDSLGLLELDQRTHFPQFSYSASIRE

[3] = biological target: Tyrosine-protein kinase Fyn (Homo sapiens) (UniProt P06241); assay: Inhibition of Fyn at 1 uM
Chain of Tyrosine-protein kinase Fyn (Homo sapiens) (P06241 2-537 limits assumed): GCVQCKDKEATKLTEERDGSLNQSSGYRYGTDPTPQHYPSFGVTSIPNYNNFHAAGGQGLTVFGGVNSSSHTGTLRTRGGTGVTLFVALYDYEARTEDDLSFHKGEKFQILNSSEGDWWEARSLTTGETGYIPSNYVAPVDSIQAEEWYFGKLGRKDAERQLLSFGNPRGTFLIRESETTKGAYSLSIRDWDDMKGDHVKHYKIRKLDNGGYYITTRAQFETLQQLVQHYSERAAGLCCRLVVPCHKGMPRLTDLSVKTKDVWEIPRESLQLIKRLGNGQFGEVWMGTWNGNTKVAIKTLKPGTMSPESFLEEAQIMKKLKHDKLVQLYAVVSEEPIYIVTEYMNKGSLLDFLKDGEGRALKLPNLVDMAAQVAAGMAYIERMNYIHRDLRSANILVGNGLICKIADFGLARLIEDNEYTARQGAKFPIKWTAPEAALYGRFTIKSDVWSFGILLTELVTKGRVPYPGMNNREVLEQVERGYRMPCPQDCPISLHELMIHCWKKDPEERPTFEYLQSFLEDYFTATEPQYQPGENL
Procedure, shortened: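 Single-point profiling in a panel of 108 kinases. Each selected inhibitor was tested at two concentrations, 0.1 and 1.0 micromolar. Values are reported as inhibition at each concentration.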

[4] = biological target: T1, Ephrin type-B receptor 2 (Homo sapiens) (UniProt P29323); assay: Inhibition of EphB2 at 1 uM; values are per cent of control
T1 sequence (whole entry): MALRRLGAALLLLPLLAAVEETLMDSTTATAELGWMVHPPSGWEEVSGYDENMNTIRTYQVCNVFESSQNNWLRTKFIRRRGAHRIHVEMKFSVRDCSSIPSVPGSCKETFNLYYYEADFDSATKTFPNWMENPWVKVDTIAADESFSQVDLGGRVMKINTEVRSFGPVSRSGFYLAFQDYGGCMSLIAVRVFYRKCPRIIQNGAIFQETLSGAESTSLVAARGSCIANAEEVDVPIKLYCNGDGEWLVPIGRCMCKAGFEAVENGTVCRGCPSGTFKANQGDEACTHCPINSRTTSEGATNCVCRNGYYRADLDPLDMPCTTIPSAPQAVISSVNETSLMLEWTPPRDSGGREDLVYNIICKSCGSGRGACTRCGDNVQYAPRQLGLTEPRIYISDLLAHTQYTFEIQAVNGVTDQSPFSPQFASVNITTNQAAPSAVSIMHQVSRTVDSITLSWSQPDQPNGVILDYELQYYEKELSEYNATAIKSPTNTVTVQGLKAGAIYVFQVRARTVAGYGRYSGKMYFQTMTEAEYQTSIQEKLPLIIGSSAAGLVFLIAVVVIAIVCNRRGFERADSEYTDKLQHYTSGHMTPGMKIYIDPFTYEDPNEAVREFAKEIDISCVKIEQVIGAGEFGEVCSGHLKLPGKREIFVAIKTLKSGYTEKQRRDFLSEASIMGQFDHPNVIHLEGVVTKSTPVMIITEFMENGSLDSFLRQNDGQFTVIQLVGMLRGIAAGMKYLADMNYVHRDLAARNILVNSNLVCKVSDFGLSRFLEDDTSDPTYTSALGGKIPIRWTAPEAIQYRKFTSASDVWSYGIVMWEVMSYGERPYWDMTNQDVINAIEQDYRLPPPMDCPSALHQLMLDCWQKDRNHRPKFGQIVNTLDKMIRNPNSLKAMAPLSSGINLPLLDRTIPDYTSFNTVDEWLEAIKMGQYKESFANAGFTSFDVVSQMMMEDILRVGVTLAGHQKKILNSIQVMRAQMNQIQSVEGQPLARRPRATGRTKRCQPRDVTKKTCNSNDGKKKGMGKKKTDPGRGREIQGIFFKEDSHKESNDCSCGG

[5] = biological target: T2, Tyrosine-protein kinase ZAP-70 (Homo sapiens) (UniProt P43403); assay: Inhibition of ZAP70 at 0.1 uM; values are per cent of control
T2 sequence (whole entry): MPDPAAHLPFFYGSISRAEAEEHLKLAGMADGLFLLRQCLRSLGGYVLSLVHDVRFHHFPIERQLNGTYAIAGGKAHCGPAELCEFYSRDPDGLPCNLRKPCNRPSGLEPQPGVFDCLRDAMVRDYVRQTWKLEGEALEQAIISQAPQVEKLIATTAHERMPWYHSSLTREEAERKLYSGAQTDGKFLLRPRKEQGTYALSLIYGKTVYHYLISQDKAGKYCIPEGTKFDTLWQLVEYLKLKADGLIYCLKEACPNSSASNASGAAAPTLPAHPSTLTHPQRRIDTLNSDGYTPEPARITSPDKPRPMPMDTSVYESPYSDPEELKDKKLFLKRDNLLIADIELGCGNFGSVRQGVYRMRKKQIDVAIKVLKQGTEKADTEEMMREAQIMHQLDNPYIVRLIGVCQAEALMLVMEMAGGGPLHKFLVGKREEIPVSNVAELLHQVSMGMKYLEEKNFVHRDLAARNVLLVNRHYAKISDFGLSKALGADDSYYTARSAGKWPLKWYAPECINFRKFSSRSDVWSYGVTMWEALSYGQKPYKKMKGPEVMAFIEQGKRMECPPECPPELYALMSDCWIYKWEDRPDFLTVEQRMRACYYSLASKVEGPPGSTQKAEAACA

[6] = biological target: Tyrosine-protein kinase Fgr (Homo sapiens) (UniProt P09769); assay: Inhibition of Fgr at 1 uM; values are per cent of control
Chain of Tyrosine-protein kinase Fgr (Homo sapiens) (P09769 2-529 limits assumed): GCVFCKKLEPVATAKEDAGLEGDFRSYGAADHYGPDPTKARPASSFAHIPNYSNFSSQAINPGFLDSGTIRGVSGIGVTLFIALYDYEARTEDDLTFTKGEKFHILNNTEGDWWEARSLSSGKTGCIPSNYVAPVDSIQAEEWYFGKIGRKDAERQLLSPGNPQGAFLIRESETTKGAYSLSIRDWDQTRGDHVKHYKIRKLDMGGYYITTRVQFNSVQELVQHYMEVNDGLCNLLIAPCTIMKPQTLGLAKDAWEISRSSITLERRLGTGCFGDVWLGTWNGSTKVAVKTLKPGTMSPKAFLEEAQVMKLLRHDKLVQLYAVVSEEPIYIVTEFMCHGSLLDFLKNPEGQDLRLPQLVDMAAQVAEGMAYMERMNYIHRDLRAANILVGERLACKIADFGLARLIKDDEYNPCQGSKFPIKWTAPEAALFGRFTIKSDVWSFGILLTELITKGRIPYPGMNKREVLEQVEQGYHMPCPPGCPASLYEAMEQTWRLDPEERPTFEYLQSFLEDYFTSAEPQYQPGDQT

[7] = biological target: Protein kinase C alpha type (Homo sapiens) (UniProt P17252); assay: Inhibition of PKCalpha at 0.1 uM; values are per cent of control
[8] = biological target: T3, cGMP-dependent protein kinase 1 (Homo sapiens) (UniProt Q13976); assay: Inhibition of PKG1beta at 1 uM; values are per cent of control
T3 sequence (whole entry): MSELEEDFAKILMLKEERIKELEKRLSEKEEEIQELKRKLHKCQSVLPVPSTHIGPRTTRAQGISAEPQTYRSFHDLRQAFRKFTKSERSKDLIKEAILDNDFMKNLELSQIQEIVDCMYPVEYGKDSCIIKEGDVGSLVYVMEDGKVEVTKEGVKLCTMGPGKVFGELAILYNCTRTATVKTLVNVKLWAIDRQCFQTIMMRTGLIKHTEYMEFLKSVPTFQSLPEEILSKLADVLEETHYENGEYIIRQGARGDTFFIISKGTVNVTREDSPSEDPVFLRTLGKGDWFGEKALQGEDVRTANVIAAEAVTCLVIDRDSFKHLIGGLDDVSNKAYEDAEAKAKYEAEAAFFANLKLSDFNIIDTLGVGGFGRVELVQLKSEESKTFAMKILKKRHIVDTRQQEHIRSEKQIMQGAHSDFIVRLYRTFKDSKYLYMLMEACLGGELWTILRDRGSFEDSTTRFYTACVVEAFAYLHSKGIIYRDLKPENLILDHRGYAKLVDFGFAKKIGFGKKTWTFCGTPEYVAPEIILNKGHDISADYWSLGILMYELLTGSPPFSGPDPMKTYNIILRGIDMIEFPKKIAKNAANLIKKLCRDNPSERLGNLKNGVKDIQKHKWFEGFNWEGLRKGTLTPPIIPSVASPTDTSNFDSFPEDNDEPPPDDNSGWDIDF

[9] = biological target: RAC-alpha serine/threonine-protein kinase (Homo sapiens) (UniProt P31749); assay: Inhibition of PKBalpha at 0.1 uM; values are per cent of control
Chain of RAC-alpha serine/threonine-protein kinase (Homo sapiens) (P31749 whole entry): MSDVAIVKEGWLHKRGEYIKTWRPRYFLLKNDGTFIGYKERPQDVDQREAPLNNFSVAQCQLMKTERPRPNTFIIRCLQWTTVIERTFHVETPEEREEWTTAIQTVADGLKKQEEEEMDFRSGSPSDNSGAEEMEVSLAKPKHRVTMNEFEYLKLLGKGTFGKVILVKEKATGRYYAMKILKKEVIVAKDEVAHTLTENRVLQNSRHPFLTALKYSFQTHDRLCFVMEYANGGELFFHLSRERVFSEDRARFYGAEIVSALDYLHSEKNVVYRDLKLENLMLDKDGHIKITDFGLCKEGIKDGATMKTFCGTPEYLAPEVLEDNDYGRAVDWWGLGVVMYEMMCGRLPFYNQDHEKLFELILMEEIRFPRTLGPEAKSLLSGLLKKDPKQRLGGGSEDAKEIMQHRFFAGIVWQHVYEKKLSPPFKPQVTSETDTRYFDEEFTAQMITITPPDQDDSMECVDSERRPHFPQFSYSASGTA

Chain of Serine/threonine-protein kinase pim-2 (Homo sapiens) (Q9P1W9 whole entry, looked up): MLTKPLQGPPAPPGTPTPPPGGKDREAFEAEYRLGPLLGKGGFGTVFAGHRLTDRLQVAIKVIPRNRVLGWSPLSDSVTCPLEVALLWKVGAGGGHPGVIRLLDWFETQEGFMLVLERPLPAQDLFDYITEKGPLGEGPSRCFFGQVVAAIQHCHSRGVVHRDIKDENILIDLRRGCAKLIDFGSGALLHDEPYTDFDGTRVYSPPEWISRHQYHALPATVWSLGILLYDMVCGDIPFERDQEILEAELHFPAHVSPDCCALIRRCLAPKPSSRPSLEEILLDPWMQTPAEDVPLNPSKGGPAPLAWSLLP

Row | Structure (SMILES) | residual activity [1] | residual activity [2] | inhibition [3] | residual activity [4] | residual activity [5] | residual activity [6] | residual activity [7] | residual activity [8] | residual activity [9]
1 | Cc1ccc2cc(-c3n[nH]c4ccc(NC5CCN(Cc6ccccc6)CC5)cc34)[nH]c2c1 | 98% | 103% | 4% | 75% | 93% | 0% | 77% | 45% | 96%
2 | Cc1ccc2cc(-c3n[nH]c4ccc(NC5CCNC5)cc34)[nH]c2c1 (stereo not drawn) | 99% | 107% | 0% | 74% | 93% | -1% | 85% | 43% | 95%
